Active and inactive are the calls of the source. The calls are words filed in the database; no cut-off is given here.
What was measured:
[1] = system: dengue virus type 2; test: Antiviral activity against Dengue virus 2 infected in BHK-D2RepT replicon systems assessed as inhibition of viral replication after 24 hrs by luciferase reporter gene assay; type: functional, organism-based
Method in brief: (§1)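 BHK-D2RepT replicon cells, kept in MEM with 10% FBS and 200 μg/mL G418, were preseeded 24 h without G418. Compounds were diluted from DMSO stock into MEM, with final DMSO <0.2% (v/v), and incubated 24 h. Medium was then replaced and firefly luciferase read. Inhibition was expressed as a percentage of the no-compound luciferase signal.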

[2] = Cytotoxicity against hamster BHK cells; type: cell-based, Mesocricetus auratus
[3] = Selectivity index, ratio of CC50 for hamster BHK cells to EC50 for Dengue virus 2; type: toxicity, cell-based; settings: read-out: Ratio CC50/EC50
[4] = system: dengue virus type 2; test: Antiviral activity against Dengue virus 2 infected in BHK-D2RepT replicon systems assessed as inhibition of viral multiplication after 24 hrs by luciferase reporter gene assay; type: functional, organism-based; method in brief: as §1
[5] = system: dengue virus type 2; test: Antiviral activity against Dengue virus 2 infected in BHK-D2RepT replicon systems assessed as inhibition of viral expression after 24 hrs by luciferase reporter gene assay; type: functional, organism-based; method in brief: as §1
[6] = system: dengue virus type 2; test: Antiviral activity against Dengue virus 2 infected in BHK-D2RepT replicon systems assessed as […] after 24 hrs by luciferase reporter gene assay; type: functional, organism-based
Method in brief: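 BHK-D2RepT DENV-2 replicon cells carrying a luciferase reporter are kept in MEM with 10% FBS and 200 μg/mL G418, then preseeded 24 h without G418. Compound from DMSO stock is diluted in MEM (final DMSO <0.2% v/v) and incubated 24 h. Medium is replaced and firefly luciferase read. Inhibition is expressed as percent of no-compound luciferase signal.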

[7] = system: dengue virus type 2; test: Antiviral activity against Dengue virus 2 NGC infected in forest mosquito C6/36 cells assessed as inhibition of virus-induced cytopathic effect after 48 hrs by optical microscopy; type: functional, organism-based
Method in brief: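 DENV-2 NGC strain was grown in C6/36 cells and titered. C6/36 cells were preseeded overnight and then infected at MOI 0.01, allowing several rounds of replication that produce syncytia.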

[8] = AUC (0 to infinity) in rat at 20 mg/kg, po administered as single dose; type: ADME, organism-based; set-up: time infinity, dose 20 mg/kg, route oral; settings: plasma
Method in brief: (§2)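 Rats received one dose, either oral at 20 mg/kg or intravenous at 10 mg/kg. Plasma concentration of the compound was followed over time after dosing. AUC was taken as the area under the plasma concentration–time curve from time zero to infinity.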

[9] = Mean residence time in rat at 20 mg/kg, po administered as single dose; type: ADME, organism-based; set-up: dose 20 mg/kg, route oral; settings: in vivo
Method in brief: (§3)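 Rats received a single dose of 20 mg/kg orally or 10 mg/kg intravenously. Plasma concentration–time profiles gave AUC0→∞, MRT, t1/2, Tmax, Cmax, clearance, terminal volume of distribution and oral bioavailability.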

[10] = Half life in rat at 20 mg/kg, po administered as single dose; type: ADME, organism-based; set-up: dose 20 mg/kg, route oral; settings: in vivo; method in brief: as §3
[11] = Tmax in rat at 20 mg/kg, po administered as single dose; type: ADME, organism-based; set-up: dose 20 mg/kg, route oral; settings: in vivo; method in brief: as §3
[12] = Cmax in rat at 20 mg/kg, po administered as single dose measured 2 hrs post dose; type: ADME, organism-based; set-up: dose 20 mg/kg, route oral; settings: in vivo; method in brief: as §3
[13] = Plasma clearance in rat at 10 mg/kg, iv administered as single dose; type: ADME, organism-based; set-up: dose 10 mg/kg, route intravenous; method in brief: as §3
[14] = Apparent volume of distribution in rat at 10 mg/kg, iv administered as single dose; type: ADME, organism-based; set-up: dose 10 mg/kg, route intravenous; settings: in vivo, read-out: Vz; method in brief: as §3
[15] = Oral bioavailability in rat at 20 mg/kg administered as single dose; type: ADME, organism-based; settings: in vivo; method in brief: as §3
[16] = AUC (0 to infinity) in rat at 10 mg/kg, iv administered as single dose; type: ADME, organism-based; set-up: time infinity, dose 10 mg/kg, route intravenous; settings: plasma; method in brief: as §2
[17] = Mean residence time in rat at 10 mg/kg, iv administered as single dose; type: ADME, organism-based; set-up: dose 10 mg/kg, route intravenous; settings: in vivo; method in brief: as §3
[18] = Half life in rat at 10 mg/kg, iv administered as single dose; type: ADME, organism-based; set-up: dose 10 mg/kg, route intravenous; settings: in vivo; method in brief: as §3
[19] = target: Voltage-gated inwardly rectifying potassium channel KCNH2 (Homo sapiens, UniProt Q12809); test: Inhibition of human ERG expressed in HEK293 cells by patch clamp assay; type: cell-based
Chain of Voltage-gated inwardly rectifying potassium channel KCNH2 (Q12809 whole entry): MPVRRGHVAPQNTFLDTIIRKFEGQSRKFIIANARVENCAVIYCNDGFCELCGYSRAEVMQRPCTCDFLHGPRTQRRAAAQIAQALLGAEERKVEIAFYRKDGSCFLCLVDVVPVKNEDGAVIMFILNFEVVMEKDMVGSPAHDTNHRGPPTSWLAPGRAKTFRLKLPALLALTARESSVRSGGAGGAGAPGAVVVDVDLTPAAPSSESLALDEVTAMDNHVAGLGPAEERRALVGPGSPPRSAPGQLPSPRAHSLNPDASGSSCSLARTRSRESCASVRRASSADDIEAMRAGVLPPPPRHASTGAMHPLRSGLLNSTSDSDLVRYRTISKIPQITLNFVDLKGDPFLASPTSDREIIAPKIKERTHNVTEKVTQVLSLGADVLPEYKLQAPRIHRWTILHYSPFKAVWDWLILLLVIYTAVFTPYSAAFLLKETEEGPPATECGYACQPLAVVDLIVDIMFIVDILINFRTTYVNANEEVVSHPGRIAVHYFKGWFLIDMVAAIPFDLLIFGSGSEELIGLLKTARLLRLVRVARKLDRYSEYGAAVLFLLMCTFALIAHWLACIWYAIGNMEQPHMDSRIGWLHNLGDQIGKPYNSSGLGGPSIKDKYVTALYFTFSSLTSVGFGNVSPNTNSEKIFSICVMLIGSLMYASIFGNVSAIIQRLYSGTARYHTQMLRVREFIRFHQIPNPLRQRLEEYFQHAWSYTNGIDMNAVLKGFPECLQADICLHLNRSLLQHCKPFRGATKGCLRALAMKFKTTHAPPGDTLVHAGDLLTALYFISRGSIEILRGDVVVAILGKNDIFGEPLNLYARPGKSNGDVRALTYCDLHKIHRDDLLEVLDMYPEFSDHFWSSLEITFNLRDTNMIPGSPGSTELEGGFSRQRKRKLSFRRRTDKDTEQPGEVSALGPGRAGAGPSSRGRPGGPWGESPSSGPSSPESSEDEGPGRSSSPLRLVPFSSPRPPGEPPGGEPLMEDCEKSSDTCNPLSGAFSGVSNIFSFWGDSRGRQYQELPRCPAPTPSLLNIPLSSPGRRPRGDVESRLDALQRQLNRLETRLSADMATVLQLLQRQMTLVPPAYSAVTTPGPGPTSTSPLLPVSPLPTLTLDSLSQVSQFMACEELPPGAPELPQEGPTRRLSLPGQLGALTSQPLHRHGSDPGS
Method in brief: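 hERG (IKr) potassium channel currents in HEK-293 cells were recorded by patch clamp.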

[20] = system: dengue virus type 2; test: Antiviral activity against Dengue virus 2

Row | EC50 [1] [nM] | Structure (SMILES) | CC50 [2] [nM] | selectivity ratio [3] | other results
1 | 5400 | COc1cccc2c(N)nc(N)nc12 | > 10000 | > 1.9 | –
2 | 37 | CCOc1cccc2nc(N)nc(N)c12 | > 10000 | > 200 | –
3 | 7.4 | Nc1nc(N)c2c(OC3CCCC3)cccc2n1 | > 10000 | > 1000 | –
4 | 80 | CC(C)(C)COc1cccc2nc(N)nc(N)c12 | 650 | 8.1 | –
5 | 150 | COc1cccc2nc(N)nc(N)c12 | > 10000 | > 66.7 | –
6 | 3300 | CN(C)c1cccc2nc(N)nc(N)c12 | > 10000 | > 3 | –
7 | 130 | Nc1nc(N)c2c(OC3CCCCC3)cccc2n1 | > 10000 | > 76.9 | –
8 | 7.9 | Nc1nc(N)c2c(OCC(F)(F)F)cccc2n1 | > 10000 | > 1000 | –
9 | > 10000 | Nc1nc(N)c2c(F)cccc2n1 | > 10000 | – | –
10 | 36 | CCCCOc1cccc2nc(N)nc(N)c12 | > 10000 | > 200 | –
11 | 9.2 | CC(C)(C)Nc1cccc2nc(N)nc(N)c12 | 2500 | > 200 | –
12 | 900 | CC(C)(C)Sc1cccc2nc(N)nc(N)c12 | 5300 | 5.9 | –

More lines, now with the values behind:

Row | Structure (SMILES) | EC50 [1] [nM] | CC50 [2] [nM] | selectivity ratio [3] | other results
13 | CC(C)(C)Oc1cccc2nc(N)nc(N)c12 | 2.8 | > 10000 | > 1000 | Activity [4]: Active; Activity [5]: Active; EC50 [6]: < 50 nM; Activity [7]: Active; AUC(0-inf) [8]: 2220 ng·h/mL; MRT [9]: 7.2 h; half-life [10]: 5 h; Tmax [11]: 2 h; Cmax [12]: 249 ng/mL; clearance [13]: 6.56 mL/min/kg; Vd [14]: 11.7 L/kg; bioavailability [15]: 69%; AUC(0-inf) [16]: 1560 ng·h/mL; MRT [17]: 1.8 h; half-life [18]: 1.3 h; IC50 [19]: 20200 nM; Activity [20]: Active
14 | Nc1nc(N)c2ccccc2n1 | > 10000 | > 10000 | – | –
15 | CCCCCCCCOc1cccc2nc(N)nc(N)c12 | 180 | 730 | 4.1 | –
16 | Nc1nc(N)c2cc(Oc3ccccc3)ccc2n1 | > 10000 | > 10000 | – | –
17 | Nc1nc(N)c2c(Oc3ccccc3)cccc2n1 | 29 | > 10000 | > 300 | –
18 | COc1ccc2c(N)nc(N)nc2c1 | > 10000 | > 10000 | – | –
19 | Nc1nc(N)c2cccc(Oc3ccccc3)c2n1 | 60 | 550 | 9.2 | –
20 | Nc1nc(N)c2c(OCc3ccccc3)cccc2n1 | 39 | > 10000 | > 200 | –
21 | CC(C)(C)S(=O)(=O)c1cccc2nc(N)nc(N)c12 | > 10000 | > 10000 | – | –
22 | Nc1nc(N)c2ccc(Oc3ccccc3)cc2n1 | > 10000 | > 10000 | – | –
23 | COc1ccc2nc(N)nc(N)c2c1 | > 10000 | > 10000 | – | –
24 | Nc1nc(N)c2c(N3CCCC3)cccc2n1 | 150 | 1200 | 8 | –
